Data on one molecule can be found in ChEMBL document CHEMBL3425440, “ent-Kaurane Diterpenoids from Chinese Liverworts and Their Antitumor Activities through Michael Addition As Detected in Situ by a Fluorescence Probe” (J Med Chem, 2015).

Series [1] relates to DU-145. Put plainly: Cytotoxicity against human DU145 cells assessed as cell viability after 24 hrs by MTT assay. The series is classed as functional, cell-based. As to conditions: DU-145, 24 h. Put shortly:
(§1)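 Cells grown to about 50−70% confluence at 37 °C, 5% CO2, then exposed to compounds 24 h (DMSO vehicle control, cisplatin positive control). MTT (5 mg/mL stock) added for 4 h, formazan dissolved in DMSO, absorbance read at 570 nm. IC50 derived from percent viability; at least three independent experiments, mean ± SD.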
In general terms: Tetrazolium dyes change colour on reduction, which living cells bring about.

The test system of series [2] is PC-3. Briefly: Induction of apoptosis in human PC3 cells assessed as appearance of swelled/fused lysosomes at 8 uM after 2 hrs by LysoTracker Red and Hoechst 33342 staining-based confocal microscopic analysis. The format is functional, cell-based. Put shortly: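 PC3 cells given 8 μM compound for 2 h, then stained 30 min at 37 °C with 100 ng/mL LysoTracker Red and 10 μg/mL Hoechst 33342. Washed in PBS and imaged by confocal microscopy to assess lysosome swelling or fusion.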

A short description of series [3]: Cytotoxicity against human RWPE1 cells assessed as cell viability after 24 hrs by MTT assay. The series is classed as cell-based. As to conditions: RWPE-1, 24 h. Put shortly:
as §1

Series [4] concerns MDA-MB-231. Briefly: Cytotoxicity against human MDA-MB-231 cells assessed as cell viability after 24 hrs by MTT assay. The format is functional, cell-based. As to conditions: MDA-MB-231, 24 h. Put shortly: as §1
Series [5] relates to K562. Briefly: Cytotoxicity against human K562 cells assessed as cell viability after 24 hrs by MTT assay. The format is functional, cell-based. As to conditions: K562, 24 h. Put shortly:
as §1

Series [6] relates to NCI-H1299. Briefly: Cytotoxicity against human NCI-H1299 cells assessed as cell viability after 24 hrs by MTT assay. The format is functional, cell-based. As to conditions: NCI-H1299, 24 h. Put shortly: as §1
Series [7] is described as follows: Cytotoxicity against human HL60 cells assessed as cell viability after 24 hrs by MTT assay. The series is classed as functional, cell-based. As to conditions: HL-60, 24 h. Put shortly:
as §1

A short description of series [8]: Cytotoxicity against human PC3 cells assessed as cell viability after 24 hrs by MTT assay. The format is functional, cell-based. As to conditions: PC-3, 24 h. Put shortly: as §1
Series [9] has as its system PC-3. Briefly: Induction of apoptosis in human PC3 cells assessed as cathepsin B release from lysosome to cytosol at 8 uM measured over 48 hrs by Western blot analysis. The format is functional, cell-based. Put shortly:
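PC3 cells treated with 8 μM compound for the indicated times, lysed in RIPA buffer with protease inhibitors, protein quantified by BCA. Run on 12% SDS-PAGE, transferred to nitrocellulose, blocked in 5% milk/TBST. Probed overnight at 4 °C for cathepsin B with GAPDH loading control; ECL detection.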

Series [10] is described as follows: Selectivity index, ratio of IC50 for human RWPE1 cells to IC50 for human PC3 cells. The series is classed as functional.
A short description of series [11]: Drug uptake in lysosome of human PC3 cells at 8 uM preincubated for 4 hrs followed by fluorescence probe addition measured after 1 hr by 3-azido-7-(diethylamino)-2H-chromen-2-one fluorescence probe-based confocal microscopic analysis. The format is ADME, cell-based. As to conditions: pc-3, 1 h. Put shortly: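 PC3 cells on glass coverslips treated with compound for 4 h (5 μM NEM as thiol-scavenger control), fixed in cold methanol/acetone (1:1) for 5 min. Stained with 30 μM azidocoumarin probe, which fluoresces on reaction with thiols, for 1 h at room temperature in the dark. Mean cellular fluorescence quantified by confocal microscopy; mean ± SD.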

Activity calls are given as the source filed them. The calls are words filed in the database; no cut-off is given here.

For orientation: IC50 means the concentration that inhibits the measured activity by half. `C=C1C(=O)[C@@]23CC[C@H]4[C@@](C)(CCC[C@@]4(C)C(=O)OCCN4CCN(C)CC4)[C@@H]2CC[C@]1(O)C3`: the IC50 in series [1] was 14.9 µM; in series [3], 29.3 µM; in series [4], 27.5 µM; in series [5] it was 4.1 µM; in [6], 10.9 µM; in [7], 3 µM. Besides, in [8], the IC50 stood at 8.2 µM. Further, the result in series [2] and in series [9] was Active. Also, in series [10], the “Ratio IC50” value was 3.6. Besides, in series [11], the Drug uptake result was “Active”.
